Laboratory results published in ChEMBL document CHEMBL4725495, “Resorufin Enters the Photodynamic Therapy Arena: A Monoamine Oxidase Activatable Agent for Selective Cytotoxicity” (ACS Med Chem Lett, 2020).
pIC50: −log10 of the molar value. The source made the active and inactive calls. The calls are words filed in the database; no cut-off is given here.

Tests used:
[1] = Photocytotoxicity against […] cells assessed as reduction in cell viability for 30 mins followed by irradiation with LED light after 30 mins by MTTassay; assay type: cell-based; settings: nih3t3, 0.5 h
Procedure, shortened: (§1)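 Cells incubated with varying R1 concentrations, then irradiated 30 min with 595 nm LED (20 mW/cm2); viability by MTT assay; IC50 from curves.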

MCF7 = assay: Photocytotoxicity against human MCF-7 cells assessed as reduction in cell viability irradiated with 595 nm LED for 4 hrs measured after 24 hrs by MTT assay; assay type: functional, cell-based; settings: MCF7, light or radiation study
Procedure, shortened: (§2)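 Cells incubated with varying R1 concentrations, then irradiated 4 h with 595 nm LED (20 mW/cm2); viability read by MTT assay; IC50 from concentration–viability curves.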

SH-SY5Y [2] = assay: Photocytotoxicity against human SH-SY5Y cells assessed as cell viability in dark at 2.5 uM measured after 24 hrs by MTT assay; assay type: functional, cell-based
Procedure, shortened: (§3)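 Cells incubated with varying R1 concentrations and kept in the dark in parallel with irradiated plates; viability by MTT assay.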

[3] = target: T1, Amine oxidase [flavin-containing] A (Homo sapiens, UniProt P21397); assay: Prodrug activation assessed as MAO-A (unknown origin) mediated drug activation by measuring red shift of absorption maxima at 588/595 nm at 10 uM for 3 hrs by absorption spectroscopy
T1 sequence (P21397 whole entry): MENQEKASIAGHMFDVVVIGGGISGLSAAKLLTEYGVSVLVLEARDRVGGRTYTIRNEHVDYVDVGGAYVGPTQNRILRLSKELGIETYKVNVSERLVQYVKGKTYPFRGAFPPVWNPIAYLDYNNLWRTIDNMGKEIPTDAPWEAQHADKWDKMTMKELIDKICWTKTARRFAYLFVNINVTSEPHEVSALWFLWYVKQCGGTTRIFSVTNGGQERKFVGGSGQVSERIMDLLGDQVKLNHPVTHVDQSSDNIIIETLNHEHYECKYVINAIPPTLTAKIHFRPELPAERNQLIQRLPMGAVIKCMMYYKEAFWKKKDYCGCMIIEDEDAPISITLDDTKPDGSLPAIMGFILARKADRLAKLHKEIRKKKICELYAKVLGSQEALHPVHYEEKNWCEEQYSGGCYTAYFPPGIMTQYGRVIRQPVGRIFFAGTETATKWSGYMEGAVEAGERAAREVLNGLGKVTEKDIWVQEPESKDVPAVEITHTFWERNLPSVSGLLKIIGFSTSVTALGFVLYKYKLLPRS

[4] = Induction of singlet oxygen generation using PBS buffer assessed as decrease in absorbance of ADMDA at 380 nm irradiated with 595 nm LED; assay type: functional
Procedure, shortened: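 R1 (10 μM) pretreated with MAO-A or MAO-B (20 μg/mL) in PBS pH 7.4, 1% DMSO, with water-soluble anthracene trap ADMDA; kept dark 2 min, then irradiated with 595 nm LED (20 mW/cm2); ADMDA absorbance at 380 nm followed.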

SH-SY5Y [5] = assay: Induction of apoptosis in human SH-SY5Y cells assessed as necrotic cells level irradiated with 595 nm LED for 4 hrs at 2.5 uM by Annexin V-FITC/PI staining based confocal microscopy; assay type: functional, cell-based
Procedure, shortened: (§4)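 SH-SY5Y cells incubated with R1 (2.5 μM), kept dark or irradiated 4 h with 595 nm LED (20 mW/cm2), then stained with annexin V-FITC (green, early apoptosis) and propidium iodide (red, late apoptotic/necrotic); confocal imaging.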

SH-SY5Y [6] = assay: Photocytotoxicity against human SH-SY5Y cells assessed as reduction in cell viability irradiated with 595 nm LED for 4 hrs measured after 24 hrs by MTT assay; assay type: functional, cell-based; settings: light or radiation study; procedure, shortened: as §2
[7] = Photocytotoxicity against […] cells assessed as cell viability in dark at 2.5 uM measured after 24 hrs by MTT assay; assay type: cell-based; settings: nih3t3, 24 h; procedure, shortened: as §3
SH-SY5Y [8] = assay: Induction of apoptosis in human SH-SY5Y cells assessed as apoptotic cells incubated in dark for 4 hrs at 2.5 uM by Annexin V-FITC/PI staining based confocal microscopy; assay type: functional, cell-based; procedure, shortened: as §4
[9] = Photocytotoxicity against […] cells assessed as reduction in cell viability irradiated with 595 nm LED for 4 hrs measured after 24 hrs by MTT assay; assay type: cell-based; settings: NIH3T3, light or radiation study; procedure, shortened: as §2
SH-SY5Y [10] = assay: Photocytotoxicity against human SH-SY5Y cells assessed as cell viability at 2.5 uM irradiated with 595 nm LED for 4 hrs measured after 24 hrs by MTT assay; assay type: functional; settings: light or radiation study, read-out: Activity; procedure, shortened: as §2
[11] = target: T1, Amine oxidase [flavin-containing] A; assay: Prodrug activation assessed as MAO-A (unknown origin) mediated drug activation measuring increase in emission signal at 620 nm at 10 uM over 3 hrs by fluorescence spectroscopy
[12] = target: T2, Amine oxidase [flavin-containing] B (Homo sapiens, UniProt P27338); assay: Prodrug activation assessed as MAO-B (unknown origin) mediated drug activation measured increase in emission signal at 620 nm at 10 uM over 3 hrs by fluorescence spectroscopy
T2 sequence (P27338 whole entry): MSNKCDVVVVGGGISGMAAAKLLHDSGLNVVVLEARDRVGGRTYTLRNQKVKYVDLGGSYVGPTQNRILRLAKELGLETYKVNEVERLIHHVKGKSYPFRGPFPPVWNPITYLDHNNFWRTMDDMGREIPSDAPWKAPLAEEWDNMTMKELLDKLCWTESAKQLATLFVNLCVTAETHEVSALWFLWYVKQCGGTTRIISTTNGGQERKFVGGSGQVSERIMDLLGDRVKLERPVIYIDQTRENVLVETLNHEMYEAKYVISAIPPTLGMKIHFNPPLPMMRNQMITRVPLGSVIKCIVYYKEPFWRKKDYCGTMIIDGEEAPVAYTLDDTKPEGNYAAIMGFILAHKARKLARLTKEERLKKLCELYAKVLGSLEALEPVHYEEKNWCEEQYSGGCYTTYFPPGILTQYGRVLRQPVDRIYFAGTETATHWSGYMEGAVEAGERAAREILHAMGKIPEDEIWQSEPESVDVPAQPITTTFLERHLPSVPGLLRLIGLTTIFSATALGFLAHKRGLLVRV

SH-SY5Y [13] = assay: Induction of apoptosis in human SH-SY5Y cells assessed as late apoptotic cells level irradiated with 595 nm LED for 4 hrs at 2.5 uM by Annexin V-FITC/PI staining based confocal microscopy; assay type: functional, cell-based; procedure, shortened: as §4
SH-SY5Y [14] = assay: Induction of ROS production in human SH-SY5Y cells assessed as green emission irradiation with LED light for 30 mins measured after 3 hrs incubation by DCFH-DA staining based fluorescence microscopy; assay type: functional, cell-based
Procedure, shortened: (§5)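 Cells loaded with R1 for 3 h and with DCFH2-DA ROS sensor, then irradiated 30 min with LED (20 mW/cm2); green emission from oxidized sensor imaged by fluorescence microscopy.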

NIH3T3 = assay: Induction of ROS production in […] cells irradiation with LED light for 30 mins measured after 3 hrs by DCFH-DA staining based fluorescence microscopy; assay type: functional, cell-based; procedure, shortened: as §5
[15] = Photocytotoxicity against […] cells assessed as cell viability at 2.5 uM irradiated with 595 nm LED for 4 hrs measured after 24 hrs by MTT assay; assay type: cell-based, NIH3T3; settings: read-out: Activity; procedure, shortened: as §2
SH-SY5Y [16] = assay: Induction of ROS production in human SH-SY5Y cells irradiation with LED light for 30 mins measured after 3 hrs by DCFH-DA staining based fluorescence microscopy in presence of clorgyline; assay type: functional, cell-based
Procedure, shortened: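 SH-SY5Y cells pretreated 30 min with clorgyline (0.1 μM), then incubated 3 h with R1 plus DCFH2-DA sensor and irradiated 30 min with LED (20 mW/cm2); green fluorescence imaged.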

SH-SY5Y [17] = assay: Induction of apoptosis in human SH-SY5Y cells assessed as early apoptotic cells level irradiated with 595 nm LED for 4 hrs at 2.5 uM by Annexin V-FITC/PI staining based confocal microscopy; assay type: functional, cell-based; procedure, shortened: as §4
SH-SY5Y [18] = assay: Induction of ROS production in human SH-SY5Y cells assessed as green emission irradiation with LED light after 30 mins in presence of NaN3 measured after 3 hrs incubation by DCFH-DA staining based fluorescence microscopy; assay type: functional, cell-based
Procedure, shortened: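 SH-SY5Y cells pretreated with NaN3 as 1O2 quencher, then incubated with R1 and DCFH2-DA and irradiated with LED (20 mW/cm2); sensor green emission imaged by fluorescence microscopy.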

SH-SY5Y [19] = assay: Induction of ROS production in human SH-SY5Y cells in dark measured 3 hrs by DCFH2-DA fluorescence assay relative to control
[20] = Photostability in pH 7.4 PBS buffer at 408/500 nm irradiated with 595 nm LED for 4 hrs; assay type: physicochemical; settings: pH 7.4, 4 h
SH-SY5Y [21] = assay: Photocytotoxicity against human SH-SY5Y cells assessed as reduction in cell viability for 30 mins followed by irradiation with LED light after 30 mins by MTTassay; assay type: functional, cell-based; settings: light or radiation study, 0.5 h; procedure, shortened: as §1

- Activity [3]: Active
- Activity [11]: Not Active
- Activity [12]: Not Active
- Stabilty [20]: Stable
SMILES: NCCCOc1ccc2nc3ccc(=O)cc-3oc2c1I
- Activity [1]: Non-Toxic
- pIC50 (MCF7): 5.40
- Activity (SH-SY5Y [2]): inactive
- Activity [4]: inactive
- Activity (SH-SY5Y [5]): Active
- pIC50 (SH-SY5Y [6]): 6.38
- Activity [7]: Non-Toxic
- Activity (SH-SY5Y [8]): inactive
- pIC50 [9]: 5.19
- viability at 2.5 µM (SH-SY5Y [10]): 3%
- Activity (SH-SY5Y [13]): Active
- Activity (SH-SY5Y [14]): Active
- Activity (NIH3T3): inactive
- viability at 24 h, 2.5 µM [15]: 70%
- Activity (SH-SY5Y [16]): inactive
- Activity (SH-SY5Y [17]): Active
- Activity (SH-SY5Y [18]): inactive
- Activity (SH-SY5Y [19]): inactive
- pIC50 (SH-SY5Y [21]): 5.72
